Assay results as given in ChEMBL document CHEMBL1759862, “Tricyclic compounds containing nonenolizable cyano enones. A novel class of highly potent anti-inflammatory and cytoprotective agents” (J Med Chem, 2011).
Active and inactive are the calls of the source. The rule behind the calls is not given here.

Columns and labels:
[1] = system: RAW264.7; assay: Antiinflammatory activity in mouse RAW264.7 cells assessed as inhibition of IFN-gamma induced NO production after 24 hrs by Griess reaction; type: functional, cell-based; conditions: Mus musculus, RAW264.7, 24 h
How it was run: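 RAW 264.7 cells exposed to serial concentrations of compound together with IFN-γ (10 ng/mL) for 24 h; NO in supernatants quantified by Griess reaction. IC50 tested over 0.1 pM to 10 μM in 10-fold steps; values averaged from two separate experiments.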

[2] = system: RAW264.7; assay: Induction of HO-1 expression in mouse RAW264.7 cells at 30 nM after 6 hrs by Western blotting; type: functional, cell-based
How it was run: (§1)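 RAW cells treated with compound for 6 h (30–300 nM range); HO-1 detected in total cell lysates by Western blot.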

[3] = system: RAW264.7; assay: Induction of HO-1 expression in mouse RAW264.7 cells at 300 nM after 6 hrs by Western blotting; type: functional, cell-based; how it was run: as §1
[4] = target: NAD(P)H dehydrogenase [quinone] 1 (Mus musculus) (UniProt Q64669); assay: Induction of NQO1 activity in mouse Hepa-1c1c7 cells after 48 hrs; type: cell-based
[5] = Cytotoxicity against CD-1 mouse macrophages at 10 uM; type: cell-based; conditions: macrophage
[6] = Antiinflammatory activity in CD-1 mouse Macrophage assessed as inhibition of IFN-gamma induced NO production after 48 hrs by Griess reaction; type: functional, cell-based
[7] = Mus musculus, CD-1, Macrophage, 48 h

Sequence of NAD(P)H dehydrogenase [quinone] 1 (Mus musculus) (Q64669 whole entry): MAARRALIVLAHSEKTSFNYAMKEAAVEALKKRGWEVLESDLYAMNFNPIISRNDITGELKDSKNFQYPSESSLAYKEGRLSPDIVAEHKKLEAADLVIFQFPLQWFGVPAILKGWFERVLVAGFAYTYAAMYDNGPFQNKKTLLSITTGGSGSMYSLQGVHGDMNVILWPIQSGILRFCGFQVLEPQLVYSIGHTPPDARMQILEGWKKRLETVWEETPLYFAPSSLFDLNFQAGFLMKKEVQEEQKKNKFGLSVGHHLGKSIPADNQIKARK

SMILES	IC50 [1] [nM]	further results
COC(=O)[C@]12CCC(=O)C=C1[C@@]1(C)C=C(C#N)C(=O)C(C)(C)[C@@H]1CC2 (racemic)	290	
CC1(C)C(=O)C(C#N)=C[C@]2(C)C3=CC(=O)CC[C@]3(C(=O)OCOCC[Si](C)(C)C)CC[C@@H]12 (racemic)	150	
CC1(C)C(=O)C(C#N)=C[C@]2(C)C3=CC(=O)CC[C@]3(C(=O)O)CC[C@@H]12 (racemic)	83	
CC1(C)C(=O)C(C#N)=C[C@]2(C)C3=CC(=O)CC[C@]3(C(N)=O)CC[C@@H]12 (racemic)	> 10000	
COC[C@]12CCC(=O)C=C1[C@@]1(C)C=C(C#N)C(=O)C(C)(C)[C@@H]1CC2 (racemic)	40	
CC1(C)C(=O)C(C#N)=C[C@]2(C)C3=CC(=O)CC[C@]3(CN)CC[C@@H]12 (racemic)	240	
CC[C@]12CCC(=O)C=C1[C@@]1(C)C=C(C#N)C(=O)C(C)(C)[C@@H]1CC2 (racemic)	80	
C#C[C@]12CCC(=O)C=C1[C@@]1(C)C=C(C#N)C(=O)C(C)(C)[C@@H]1CC2 (racemic)	83	
CC1(C)C(=O)C(C#N)=C[C@]2(C)C3=CC(=O)C(C#N)=C[C@]3(C#N)CC[C@@H]12 (racemic)	115	
CC1(C)C(=O)C(C#N)=C[C@]2(C)C3=CC(=O)C(C#N)=C[C@]3(C#Cc3nccn3COCC[Si](C)(C)C)CC[C@@H]12 (racemic)	35	Activity [2]: Active
CC1(C)C(=O)C(C#N)=C[C@]2(C)C3=CC(=O)C(C#N)=C[C@]3(C#Cc3ncc[nH]3)CC[C@@H]12 (racemic)	400	
Cc1csc(C#C[C@]23C=C(C#N)C(=O)C=C2[C@@]2(C)C=C(C#N)C(=O)C(C)(C)[C@@H]2CC3)n1 (racemic)	20	Activity [2]: Active; Activity [3]: Active
CC1(C)C(=O)C(C#N)=C[C@]2(C)C3=CC(=O)C(C#N)=C[C@]3(C#Cc3ccccc3)CC[C@@H]12 (racemic)	50	Activity [2]: Active; Activity [3]: Active
CC#C[C@]12C=C(C#N)C(=O)C=C1[C@@]1(C)C=C(C#N)C(=O)C(C)(C)[C@@H]1CC2 (racemic)	5	CD [4]: 7.5 nM
CCC#C[C@]12C=C(C#N)C(=O)C=C1[C@@]1(C)C=C(C#N)C(=O)C(C)(C)[C@@H]1CC2 (racemic)	20	
CC1(C)C(=O)C(C#N)=C[C@]2(C)C3=CC(=O)C(C#N)=C[C@]3(C#C[Si](C)(C)C)CC[C@@H]12 (racemic)	3	
CC[C@]12C=C(C#N)C(=O)C=C1[C@@]1(C)C=C(C#N)C(=O)C(C)(C)[C@@H]1CC2 (racemic)	10	CD [4]: 18 nM; Activity [2]: Active
C=C[C@]12C=C(C#N)C(=O)C=C1[C@@]1(C)C=C(C#N)C(=O)C(C)(C)[C@@H]1CC2 (racemic)	10	CD [4]: 30 nM; Activity [2]: Active
CC(=O)O[C@@H]1CC(=O)C=C2[C@@]3(C)C=C(C#N)C(=O)C(C)(C)[C@@H]3CC[C@]21C (racemic)		Activity [5]: Non-toxic
CC1(C)C(=O)C(C#N)=C[C@]2(C)C3=CC(=O)C(C(=O)O)=C[C@]3(C)CC[C@@H]12 (racemic)		Activity [5]: Non-toxic
COC(=O)C1=C[C@]2(C)CC[C@H]3C(C)(C)C(=O)C(C#N)=C[C@]3(C)C2=CC1=O (racemic)		Activity [5]: Non-toxic
CC1(C)C(=O)C(C#N)=C[C@]2(C)C3=CC(=O)C(C#N)=C[C@]3(C)CC[C@@H]12 (racemic)	23	IC50 ([6]; macrophage): 2.1 nM; Activity [5]: Non-toxic
CC1(C)C(=O)C(C#N)=C[C@]2(C)C3=CC(=O)C(C#N)=C[C@]3(C#CC#N)CC[C@@H]12 (racemic)	4	Activity [2]: Active
CC1(C)C(=O)C(C#N)=C[C@]2(C)C3=CC(=O)C=C[C@]3(C)CC[C@@H]12 (racemic) [listing 1 of 2 here]	87	Activity [5]: Non-toxic
CC1(C)C(=O)C(C#N)=C[C@]2(C)C3=CC(=O)C=C[C@]3(C)CC[C@@H]12 (racemic) [listing 2 of 2 here]		CD [4]: 160 nM
COC(=O)[C@]12CCC(C)(C)C[C@H]1[C@H]1C(=O)C=C3[C@@]4(C)C=C(C#N)C(=O)C(C)(C)[C@@H]4CC[C@@]3(C)[C@]1(C)CC2 [BARDOXOLONE METHYL]		IC50 [6, 7]: 0.2 nM; Activity [5]: Non-toxic
C[C@@H]1C[C@H]2[C@@H]3CCC4=CC(=O)C=C[C@]4(C)[C@@]3(F)[C@@H](O)C[C@]2(C)[C@@]1(O)C(=O)CO [DEXAMETHASONE]	20	
C[C@]12CCC(=O)C=C1CC[C@@H]1[C@@H]2[C@@H](O)C[C@@]2(C)[C@H]1CC[C@]2(O)C(=O)CO [HYDROCORTISONE]	61	IC50 [6, 7]: 10 nM; Activity [5]: Non-toxic
